Source: PubChem BioAssay AID617 (SRMLSC, 2007)

Test system: E. coli BW25113 ΔtolC growth inhibition, OD615
Experiment: E. coli ΔtolC antibacterial growth inhibition – strain BW25113 ΔtolC::kan, dose response (AID 617);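 also: growth read after 20 h at 37 °C with compound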
How it was run: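 Test system: E. coli BW25113 ΔtolC::kan bacteria | Amount: 1:1000 diluted subculture inoculum | Medium: LB plus kanamycin | Timing: 20 h exposure at 37 °C | Signal: Absorbance at 615 nm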

Cc1ccc(C(=O)N2CCN(c3cccc(Cl)c3)CC2)cc1C
IC50: 10.4 µM

COc1ccc(Nc2nc(N3CCCC3)c3ccccc3n2)cc1
IC50: 18.3 µM

COc1ccc(-c2cc3nc4c(c(N5CCC6(CC5)OCCO6)n3n2)CCCC4)cc1
IC50: 28.8 µM

Clc1ccc(C(c2nnnn2C2CCCCC2)N(Cc2cccnc2)Cc2ccco2)cc1 (configuration not stated)
IC50: 14.8 µM

N#Cc1c(N)oc(-c2ccc3c(c2)OCO3)c1-c1ccc2c(c1)OCO2
IC50: 49.9 µM

N=c1n(CCN2CCOCC2)c2ccccc2n1CC(=O)c1ccc(Cl)c(Cl)c1
IC50: 27.1 µM

O=C(Cc1ccccc1F)Nc1nc(-c2cccs2)cs1
IC50: 6.95 µM

Cc1cccc(Nc2nc(NCc3ccco3)nc(N3CCOCC3)n2)c1
IC50: 10.1 µM

Cn1c(=O)n(Cc2ccccc2)c(=O)c2c1nc1n2CCCN1Cc1ccccc1
IC50: 42.8 µM

Cc1[nH]n2c(=O)c3c(nc2c1-c1ccc(Cl)cc1)CCC3
IC50: 4.09 µM

Fc1ccc(-n2c(Cc3ccccc3)nnc2SCc2nc(-c3cccs3)no2)cc1
IC50: 19.1 µM

Fc1cccc(-c2cc3nc4c(c(N5CCOCC5)n3n2)CCCC4)c1
IC50: 18.4 µM

Cc1ccc(NC(=O)c2ccccc2O)cc1
IC50: 16 µM

CCn1cc(C(=O)Nc2nncs2)c(=O)c2cc(F)c(N3CCN(C(=O)c4ccco4)CC3)cc21
IC50: 0.19 µM

CCc1nc(N2CCCCC2C)c2oc3ccccc3c2n1 (configuration not stated)
IC50: 13.6 µM

COc1ccc(C(C)(C)C)cc1NC(=O)Nc1ccc2c(c1)OCO2
IC50: 5.28 µM

CCCCOC(=O)Nc1cc(C(=O)OC)ccc1C(=O)OC
IC50: 26.8 µM

Oc1c(CN2CCCCC2)cc(COCc2ccccc2)c2cccnc12
IC50: 13.2 µM

Cc1cccc(N2CCN(C(=O)c3cn(C)c(=O)c4c3c3ccccc3n4C)CC2)c1C
IC50: 16 µM

CCOC(=O)Cc1c(C)nc2c(-c3ccc(Cl)cc3)c[nH]n2c1=O
IC50: 2.11 µM

CC1(C)COCN1S(=O)(=O)c1ccc(C(=O)Nc2nnc(-c3ccc(Cl)s3)o2)cc1
IC50: < 0.2 µM

COc1cc(C2C(C(=O)c3ccc(C)o3)=C(O)C(=O)N2c2cc(C)on2)cc(Br)c1O (configuration not stated)
IC50: 24.7 µM

O=c1c(-c2nc3ccccc3o2)c2oc3ccccc3n2c2ccccc12
IC50: 17.6 µM

O=C(CSc1nnnn1C1CCCCC1)Nc1nc2c(s1)CCCC2
IC50: 10.2 µM

Cn1c(Oc2ccccc2NCc2cc(Br)ccc2O)cc(=O)n(C)c1=O
IC50: 4.08 µM

Cc1ccc(Cn2ccc(NC(=O)c3cc(CC(C)C)on3)n2)cc1
IC50: 8.54 µM

Cc1ccc(Cl)cc1N1CCN(C(=O)COc2ccc(S(=O)(=O)NC(C)C)cc2)CC1
IC50: 10.6 µM

COc1cccc(-c2csc(N3CCN(C(=O)C4CCCCC4)CC3)n2)c1
IC50: 16.8 µM

Cn1ncc(C#N)c1/N=C/N(Cc1ccccc1)Cc1ccccc1
IC50: 7.5 µM

N=c1n(Cc2ccccc2)c2ccccc2n1CC(O)COc1ccccc1 (configuration not stated)
IC50: 21.2 µM

CCOC(=O)C1CCN(c2ncnc3c2oc2ccc(Br)cc23)CC1
IC50: 12.8 µM

O=C(c1noc2c1CCc1ccccc1-2)N1CCCc2ccccc21
IC50: 12.2 µM

CCOC(=O)c1cccc2c1-c1ccccc1/C2=N/O
IC50: 97.1 µM

Cc1cc(-c2ccco2)c(C#N)c2nc3ccccc3n12
IC50: 9.09 µM

OC1(c2cccc(C(F)(F)F)c2)CCN(c2ncnc3c2[nH]c2ccc(F)cc23)CC1
IC50: 1.58 µM

Cc1ccc(C2(c3ccc(C)cc3)NC(=O)N(Cc3c(C)noc3C)C2=O)cc1
IC50: 6.45 µM

COc1ccc(-c2[nH]ncc2Oc2ccccc2OC)c(O)c1
IC50: 10.5 µM

Oc1ccccc1-c1cc(-c2ccc3c(c2)OCCO3)n[nH]1
IC50: 8.15 µM

S=C(c1ccc(-c2ccc(Cl)c(Cl)c2)o1)N1CCOCC1
IC50: 11.2 µM

Cc1cc(N2CCCCC2)nc(SCc2ccc(C#N)cc2)n1
IC50: 12.1 µM

COC(=O)C1=C(C)N(C)C(C)=C(C(=O)OC)C1c1ccc(F)c(Br)c1
IC50: 20 µM

COCc1nnc(NC(=O)c2ccc(S(=O)(=O)N(C)c3ccccc3)cc2)o1
IC50: 6.56 µM

O=C(Nc1cccc(Cl)c1)N(CCCN1CCOCC1)Cc1ccccc1F
IC50: 7.19 µM

O=C(Nc1ccc2nc(-c3cccs3)[nH]c2c1)c1ccco1
IC50: 82.7 µM

CCOc1ccc(Nc2cc(C)nc(-n3nc(C)cc3C)n2)cc1
IC50: 4.19 µM

COc1ccc(NS(=O)(=O)c2ccc3oc4ccccc4c3c2)cn1
IC50: 5.62 µM

Oc1cccc(Nc2nc(NCC3CCCO3)c3ccccc3n2)c1 (configuration not stated)
IC50: 4.68 µM

CC(C)(C)OC(=O)N1CCC[C@H]1c1nnc(SCc2ccc(Cl)cc2Cl)o1
IC50: 11 µM

c1csc(-c2nc3nc4ccccc4nc3n2Cc2ccc3c(c2)OCO3)c1
IC50: 9.62 µM

Cc1ccc(S(=O)(=O)N(Cc2ccc(F)cc2)Cc2ccco2)cc1
IC50: 7.01 µM

COc1ccc(-n2c(Cc3cccn3C)nnc2SCC(=O)Nc2ccc(C)c(Cl)c2)cc1
IC50: 14.4 µM

CCc1ccccc1NS(=O)(=O)c1ccc(SC)cc1
IC50: 41.6 µM

Cc1ccccc1Cn1nc(C)c(NC(=O)c2noc3c2CCc2ccccc2-3)c1C
IC50: 12.1 µM

OCCn1c(-c2ccc3c(c2)OCO3)csc1=Nc1ccccc1
IC50: 23.5 µM

C/C(CCc1oc2ccccc2c1-c1ccc(C)o1)=N/O
IC50: 14.2 µM

Cc1ccccc1CSc1nc2n(n1)C(c1cccs1)C1=C(CCCC1=O)N2 (configuration not stated)
IC50: 8.42 µM

NC1=NC(c2cn(-c3ccccc3)nc2-c2cccs2)n2c(nc3ccccc32)N1 (configuration not stated)
IC50: 16.4 µM
